The source of these data is ChEMBL document CHEMBL4673226, “Development of 5-Aminopyrazole-4-carboxamide-based Bumped-Kinase Inhibitors for Cryptosporidiosis Therapy” (J Med Chem, 2019).

In general, solubility refers to the dissolved amount per volume that the medium holds. In general, IC50 refers to the midpoint of a concentration-inhibition curve. As usually defined, the Cmax is the maximum level reached in the sampled fluid or tissue. Broadly, the AUC is the area under the concentration-time curve, a measure of exposure. The low end stands for less exposure, the high end for more exposure. For orientation: CL/F means clearance divided by bioavailability, as obtained after extravascular dosing.

Converted amounts (≈) assume the structure as drawn. The source made the active and inactive calls. The rule behind the calls is not given here.

A short description of data set [1]: Cardiotoxicity in rat. The format is toxicity.
Data set [2] is described as follows: Protein binding in mouse plasma by dialysis method.
Data set [3] in a line: Toxicity in mouse assessed as effect on serum chemistry parameters at 100 to 250 mg/kg, po QD for 7 days. The format is organism-based. To be noted: in vivo, 168 h, dose 100-250 mg/kg, time 7 day.
Data set [4] can be described thus: Plasma concentration in mouse at 250 mg/kg, po QD for 2 days measured after 2 hrs by LC-MS/MS analysis.
A short description of data set [5]: Solubility in pH 6.5 solution. The settings on record: buffer.
Data set [6] in a line: Inhibition of Cryptosporidium parvum CDPK1 assessed as reduction in ATP consumption using BioSyntide-2 substrate incubated for 90 mins by luciferase reporter gene assay.
The conditions of data set [7]: mouse, in vivo, po, 30 mg/kg, 96 h.
A short description of data set [8]: Plasma concentration in mouse at 250 mg/kg, po QD for 7 days measured after 72 hrs by LC-MS/MS analysis.
In data set [9] the test system is Cryptosporidium parvum. Put plainly: Antimicrobial activity against nano-luciferase-expressing Cryptosporidium parvum infected in IFN-gamma KO B6.129S7-Ifngtm1Ts/J mouse assessed as log reduction of infection at 15 mg/kg, po QD for 5 days beginning on day 6 post infection relative untreated control. The format is functional, organism-based. To be noted: time 5.0 day.

The nature of data set [10]: Drug level in mouse fecus at 25 mg/kg, po. To be noted: read-out: Drug uptake, in vivo.
The nature of data set [11]: Toxicity in human CRL-8155 cells. Format: cell-based.
A short description of data set [12]: Toxicity in mouse at 100 mg/kg, po QD for 7 days. Format: organism-based. The settings on record: in vivo, 168 h, time 7 day.
A short description of data set [13]: Plasma concentration in mouse at 250 mg/kg, po QD for 7 days measured after 48 hrs by LC-MS/MS analysis.
Data set [14] in a line: Protein binding in human plasma by dialysis method.
The test system of a further data set is HepG2. Put plainly: Toxicity in human HepG2 cells. Format: cell-based.
Data set [15] in a line: Toxicity in mouse assessed as induction of distress at 100 to 250 mg/kg, po. To be noted: in vivo, dose 100-250 mg/kg. Format: organism-based. The procedure, abridged:
(§1)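 Escalating single oral doses were given to mice until toxicity signs appeared. Regimens were 100, 150, 200 and 250 mg/kg, and 150, 200, 300, 400 and 600 mg/kg. Escalation was limited by solubility in the dosing solution.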

A short description of data set [16]: Plasma concentration in mouse at 100 mg/kg, po QD for 2 days measured after 2 hrs by LC-MS/MS analysis. The format is ADME, organism-based. To be noted: time 2 day. The essentials: (§2)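 Multiple-dose oral tolerability study in mice at 100 or 250 mg/kg over 7 days. Plasma was taken 2 h after dose 2, before dose 3, 2 h after dose 5, and 24, 48 and 72 h after dose 7. Drug was quantified by LC-MS/MS. Blood and organs were collected after the final dose.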

Data set [17] deals with Cryptosporidium parvum. Put plainly: Antimicrobial activity against nano-luciferase-expressing Cryptosporidium parvum infected in IFN-gamma KO B6.129S7-Ifngtm1Ts/J mouse assessed as log reduction of infection at 30 mg/kg, po QD for 5 days beginning on day 6 post infection relative untreated control. The settings on record: time 5.0 day. Format: functional, organism-based.

Data set [18] in a line: Toxicity in mouse assessed as effect on CBC parameters at 100 to 250 mg/kg, po QD for 7 days. The format is organism-based. To be noted: in vivo, 168 h, dose 100-250 mg/kg, time 7 day.
Data set [19] in a line: Plasma concentration in mouse at 100 mg/kg, po QD for 7 days measured after 48 hrs by LC-MS/MS analysis. The format is ADME, organism-based. The settings on record: time 7 day. The essentials: as §2
The nature of data set [20]: Toxicity in mouse assessed as effect on organ parameters at 100 to 250 mg/kg, po QD for 7 days by histological analysis. The format is organism-based. The settings on record: in vivo, 168 h, dose 100-250 mg/kg, time 7 day.
The nature of data set [21]: AUC in mouse at 10 mg/kg, po. The format is ADME, organism-based. More on the design: dose 10 mg/kg. The settings on record: in vivo.
A short description of data set [22]: Plasma concentration in mouse at 100 mg/kg, po QD for 5 days measured after 2 hrs by LC-MS/MS analysis. The settings on record: time 5 day. The format is ADME, organism-based. The essentials: as §2
The nature of data set [23]: Plasma concentration in mouse at 100 mg/kg, po QD for 7 days measured after 24 hrs by LC-MS/MS analysis. Format: ADME, organism-based. To be noted: time 7 day. The procedure, abridged:
as §2

Data set [24] can be described thus: Toxicity in mouse assessed as induction of lack of grooming at 250 mg/kg, po QD for 7 days. Format: organism-based. The settings on record: in vivo, 168 h, time 7 day.
Data set [25] is described as follows: Plasma concentration in mouse at 100 mg/kg, po QD for 7 days measured after 72 hrs by LC-MS/MS analysis. Format: ADME, organism-based. The settings on record: time 7 day. The procedure, abridged: as §2
Data set [26] deals with Proto-oncogene tyrosine-protein kinase Src (Homo sapiens, UniProt P12931). As to the kind of experiment: Inhibition of SRC (unknown origin). Format: ADME.
Data set [27] deals with Cryptosporidium parvum. As to the kind of experiment: Antimicrobial activity against nano-luciferase-expressing Cryptosporidium parvum infected in IFN-gamma KO B6.129S7-Ifngtm1Ts/J mouse assessed as log reduction of infection at 60 mg/kg, po QD for 5 days beginning on day 6 post infection relative untreated control. To be noted: time 5 day.
Data set [28] in a line: Plasma concentration in mouse at 100 mg/kg, po QD for 3 days measured on pre dose by LC-MS/MS analysis.
Data set [29] in a line: Clearance in mouse at 10 mg/kg, po. Format: ADME, organism-based. The settings on record: in vivo.
Data set [30] can be described thus: Plasma concentration in mouse at 250 mg/kg, po QD for 7 days measured after 24 hrs by LC-MS/MS analysis.
Data set [31] in a line: Toxicity in mouse assessed as induction of lethargy at 250 mg/kg, po QD for 7 days. The format is organism-based. The settings on record: in vivo, 168 h, time 7 day.
The nature of data set [32]: Plasma concentration in mouse at 250 mg/kg, po QD for 5 days measured after 2 hrs by LC-MS/MS analysis.
The nature of data set [33]: Solubility in pH 2.0 solution. To be noted: buffer.
Data set [34] can be described thus: Toxicity in mouse at 100 to 250 mg/kg, po. The format is organism-based. To be noted: in vivo, dose 100-250 mg/kg. The essentials: as §1
Data set [35] is described as follows: Plasma concentration in mouse at 250 mg/kg, po QD for 3 days measured on pre dose by LC-MS/MS analysis.

Proto-oncogene tyrosine-protein kinase Src, sequence (P12931 2-536 limits assumed): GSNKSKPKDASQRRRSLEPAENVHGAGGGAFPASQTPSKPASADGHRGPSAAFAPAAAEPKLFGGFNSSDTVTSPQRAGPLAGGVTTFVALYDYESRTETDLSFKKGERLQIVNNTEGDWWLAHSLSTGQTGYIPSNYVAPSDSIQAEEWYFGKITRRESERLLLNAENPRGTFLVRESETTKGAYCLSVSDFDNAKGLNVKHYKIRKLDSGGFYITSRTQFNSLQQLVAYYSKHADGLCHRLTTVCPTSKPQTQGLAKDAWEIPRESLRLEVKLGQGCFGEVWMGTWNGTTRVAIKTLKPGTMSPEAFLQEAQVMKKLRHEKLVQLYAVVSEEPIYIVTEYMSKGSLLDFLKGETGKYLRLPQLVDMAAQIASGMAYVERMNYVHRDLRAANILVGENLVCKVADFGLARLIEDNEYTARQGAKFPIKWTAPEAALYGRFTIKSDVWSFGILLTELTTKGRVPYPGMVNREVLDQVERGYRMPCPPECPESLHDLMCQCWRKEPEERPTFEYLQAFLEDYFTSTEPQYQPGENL

Consider `CCOc1ccc2cc(-c3nn(C(C)(C)C)c(N)c3C(N)=O)cnc2c1`, for which, in [1], the Activity entry is “Toxic”.

`CC(C)(C)n1nc(-c2ccc3cc(OC4CC4)ccc3c2)c(C(N)=O)c1N`: the PPB in [2] was found to be 95%; in data set [14] it was 82%. The Activity entry (in data set [3]; in [11]; in data set [12]; in the data set with HepG2; in [15]; in data set [18]) was “Non-Toxic” each time. Besides, the Activity result is given as “Non-Toxic” in data set [20], “Toxic” in data set [24], “Toxic” in data set [31] and “Non-Toxic” in data set [34]. Further, the concentration at 48 h in data set [4] was determined as 40.1 µM; in data set [16], 36.6 µM. In addition, the results for the solubility in data set [5] and in [33] were 65 µM (≈ 23.7 µg/mL) and 83 µM (≈ 30.2 µg/mL), respectively. For the same compound, the IC50 in data set [6] is 4.3 nM; in data set [26], > 10000 nM. The compound further returned a Cmax in data set [7] of 28.8 µM. The concentration at 168 h in [8] came to 0.7 µM; in [13], 2.3 µM; in data set [19] it was 4.8 µM; in data set [23] it was 26.4 µM; in [25], 0.3 µM; in data set [30], 24.6 µM. Moreover, in the data set on Cryptosporidium parvum [9], the outcome was inactive. The concentration in data set [10] turned out to be 0.42 µM. Also, the outcome with Cryptosporidium parvum [17] was Active. The AUC in data set [21] was determined as 9098 µmol·min/L. Moreover, the concentration at 120 h came out at 49.2 µM in [22] and 72.2 µM in [32]. Also, the FC in the data set with Cryptosporidium parvum [27] was found to be 3.52. Besides, the concentration at 72 h turned out to be 19.9 µM in data set [28] and 36.1 µM in [35]. Besides, in [29], the CL/F was found to be 0.5 mL/min.
